# CHO parental Ca: counter-screen: ATP calcium response change in parental CHO cells. 0.63% of 330,000 active. inhibition, % at 5.6 µM. parental CHO-K1, ATP-induced calcium, Fluo-8 fluorescence;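 active = inhibition above that plate's mean sample inhibition plus 3 SD, cut at about 26% in these data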;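 note: 0% = ATP-challenged DMSO wells and 100% = DMSO wells without ATP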
#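 Measured by: calcium-sensitive Fluo-8 fluorescence / Test system: CHO parental line / Controls: ATP-challenged DMSO wells low, unchallenged DMSO wells high / Measure: % inhibition / Compound: single nominal dose of 5.6 µM per compound / Replicates: single well per compound, no replicates / Reagent: ATP as calcium-mobilizing challenge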
# TAAR1 antagonist: human TAAR1 antagonism | Q96RJ0 | CHO RD-HGA16 TAAR1, Fluo-8 calcium fluorescence, antagonist | 1.5% of 360,000 active | inhibition, % at 3 µM;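 active = inhibition above a per-plate cutoff, the mean inhibition of test compounds on that plate plus 3 SD, cut at about 49% in these data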;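 note: 0% = DMSO plus EC80 beta-PEA response and 100% = DMSO alone without agonist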
#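 Material: CHO RD-HGA16 cells bearing hTAAR1; compound dosing: one-point dosing, 3 µM nominal final; schedule: dye loading 75 min at 37 °C, then 30 min room temperature; measured by: calcium fluorescence with Fluo-8; control set: vehicle and agonist controls; replication: n of 1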
# OX1R antag-1: blocks the human orexin 1 receptor | O43613 | CHO/OX1R cells, Fluo-8 calcium fluorescence, orexin A | inhibition, % at 5 µM | 0.43% of 330,000 active | AID 434989;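 active = inhibition above its plate's threshold, mean inhibition of all tested compounds on the plate plus 3 SD, cut at about 37% in these data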;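 note: 0% = orexin A challenge wells and 100% = SB-334867-A antagonist wells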
# Target sequence (O43613 whole entry, looked up): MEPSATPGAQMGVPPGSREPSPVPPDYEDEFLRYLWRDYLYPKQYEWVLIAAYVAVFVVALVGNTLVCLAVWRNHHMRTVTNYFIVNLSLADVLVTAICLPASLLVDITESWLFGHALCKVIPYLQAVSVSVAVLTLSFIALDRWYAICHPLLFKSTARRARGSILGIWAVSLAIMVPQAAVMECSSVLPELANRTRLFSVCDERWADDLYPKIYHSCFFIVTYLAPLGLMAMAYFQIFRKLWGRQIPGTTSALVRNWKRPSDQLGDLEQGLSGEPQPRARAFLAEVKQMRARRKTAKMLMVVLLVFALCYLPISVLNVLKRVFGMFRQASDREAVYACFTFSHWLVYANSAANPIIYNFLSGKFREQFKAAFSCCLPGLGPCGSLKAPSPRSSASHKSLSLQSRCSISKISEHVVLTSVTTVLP
# GPR7 antag: blocks human GPR7 receptor signaling; GPR7-expressing cells, fluorescence antagonist assay; inhibition, % at 4.4 µM; P48145; 1.1% of 290,000 active; AID 1861; in the data active = inhibition above about 16%, passing the limit was not always enough;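 note: cells stimulated with the agonist NPW; 0% = agonist with vehicle and 100% = vehicle without agonist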
# OX1R antag-2: blocks the human orexin 1 receptor; O43613; OX1R-expressing cells, FRET antagonist read-out; inhibition, % at 6.6 µM; 1.8% of 330,000 active; in the data active = inhibition mostly above about 38%, no sharp cut-off; inactive = mostly below about 40%;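 note: 0% = agonist challenge alone and 100% = reference antagonist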
# TAAR1 ag: human TAAR1 agonism | Q96RJ0 | CHO RD-HGA16 TAAR1, Fluo-8 calcium fluorescence; vehicle wells 0%, saturating PEA agonist 100% | activation, % at 3 µM | 0.99% of 360,000 active;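 active = activation above the mean activation of all test compounds in the run plus 3 SD, cut at about 38% in these data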
#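 test system = CHO RD-HGA16 cells carrying human TAAR1 plus Gα16 | schedule = 17-24 h seeding, 75 min 37 °C dye, 30 min RT | compound dosing = 3 µM single concentration | control set = DMSO and PEA EC100 | replicates = n 1 | signal = Fluo-8 fluorescence, 5 s baseline then 140 s kinetic read | measure = percent activation vs PEA EC100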
# OX1R Ca confirm: OX1R (human) antagonism, confirmed | shares compounds with OX1R antag-1 | CHO/OX1R cells, orexin A calcium Fluo-8 fluorescence | inhibition, % at 5 µM | 38% of 1,100 active; in the data active = inhibition above about 29%;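 note: 0% = agonist challenge alone and 100% = reference antagonist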
# CHO Ca triplic: counter-screen: parental CHO calcium response change, triplicate; shares compounds with OX1R antag-1; parental CHO-K1, ATP-induced calcium, Fluo-8 fluorescence; inhibition, % at 5.6 µM; 9.3% of 1,100 active;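 active = inhibition above a per-plate limit, the mean inhibition of that plate's test compounds plus 3 SD, cut at about 25% in these data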;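 note: 0% = ATP challenge with DMSO and 100% = DMSO without ATP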
# OX1R HTRF confirm: confirmation of human orexin 1 receptor antagonists, HTRF format. shares compounds with OX1R antag-2. OX1R-expressing cells, HTRF antagonist assay. inhibition, % at 6.6 µM. 49% of 1,800 active; in the data active = inhibition above about 55%;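 note: CHO cells expressing OX1R stimulated with orexin A at about EC80; 0% = agonist challenge alone and 100% = reference antagonist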
# CHO-K1 HTRF cnt: counter-screen for OX1R antagonists: effect in parental CHO-K1 cells; shares compounds with OX1R antag-2; HTRF counterscreen; inhibition, % at 6.6 µM; 48% of 1,800 active; in the data active = inhibition above about 17%;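 note: 0% = agonist challenge with vehicle and 100% = vehicle alone without agonist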
# An asterisk follows results filed as active; nt = not tested or not shown. Only some compounds are listed: those with a hit (about 4.5% of all), similar ones and a draw of the others.
SMILES,CHO parental Ca,TAAR1 antagonist,OX1R antag-1,GPR7 antag,OX1R antag-2,TAAR1 ag,OX1R Ca confirm,CHO Ca triplic,OX1R HTRF confirm,CHO-K1 HTRF cnt
C/C(=N\Nc1ccc(C(F)(F)F)cn1)c1ccc(S(=O)(=O)NCc2ccco2)cc1,-15,36,30,1,35,2,4,0,nt,nt
COc1ccc(C(=O)N/C(=C\c2ccco2)C(=O)OCc2ccco2)cc1,1,-28,-28,-11,6,-1,nt,nt,nt,nt
COc1ccc(C[C@H]2CN3C(=NC[C@H]3Cc3ccccc3)N2CCNC(=O)c2ccc(C)c(Br)c2)cc1,8,nt,32,nt,13,nt,32*,-4,nt,nt
Cc1ccc(-n2nnnc2SCn2nnc3ccccc3c2=O)c(C)c1,8,3,42*,-6,10,6,12,21,nt,nt
COc1ccc(/C=C/c2nc(-c3ccccc3O)n[nH]2)cc1OC,-21,-6,72*,-2,103*,6,67*,1,92*,14
COc1cccc(OC)c1C(=O)Nc1nc(-c2ccccc2)cs1,-17,-18,38*,12,97*,8,30*,-9,89*,5
O=C(C(=O)N1CCC(CNS(=O)(=O)c2ccccc2OC(F)(F)F)CC1)c1cccs1,nt,-13,nt,nt,nt,4,nt,nt,nt,nt
Cn1c(CSc2ncccn2)nnc1SCC(=O)N1CCCc2ccccc21,-13,13,32,7,8,5,-2,-4,nt,nt
COc1ccc(Cl)cc1C(=O)OCC(=O)NCCNC(=O)COC(=O)c1cc(Cl)ccc1OC,2,-19,28,-4,59*,5,26,42*,71*,1
Nc1c(C(O)(C(F)(F)F)C(F)(F)F)cc(C(O)(C(F)(F)F)C(F)(F)F)c2ccccc12,7,nt,28,3,25,nt,-6,-1,nt,nt
CC(C)CCN1C(=O)c2ccc(C(=O)Nc3ccccn3)cc2C1=O,-12,-16,-14,-17,18,0,nt,nt,nt,nt
CCc1c(C)sc(NC(=S)Nc2nc(C)cc(C)n2)c1C(=O)OC,-21,6,40,-18,37,3,45*,-13,nt,nt
COc1ccc(C(=O)COc2ccccc2C(=O)Nc2ccccc2)cc1,-2,19,42*,1,71*,2,37*,-11,60*,9
O=C(Cn1cnc2c(nnn2-c2ccccc2)c1=O)NCc1ccc(F)cc1,0,-21,-8,-15,-19,1,nt,nt,nt,nt
O=C(NCCCc1ccccc1)c1cc(COc2ccc(F)cc2Cl)on1,-37,24,-37,-3,4,2,nt,nt,nt,nt
CCOC(=O)c1ccc(N=C2SC(C(=O)Nc3ccc(C(=O)O)cc3)CC(=O)N2Cc2cccs2)cc1 (stereo unspecified),25,15,35,-2,27,1,18,7,nt,nt
O=C1c2ccccc2C(=O)N1C1C(=O)N2CCSC12C(=O)OCc1ccccc1 (stereo unspecified),nt,-16,nt,nt,nt,5,nt,nt,nt,nt
CCOCCn1c(=O)c2c(nc3n2CCCN3CCc2ccccc2)n(C)c1=O,-23,-16,-5,-9,13,10,nt,nt,nt,nt
c1ccc2nc(-c3nc4ccccc4o3)ccc2c1,-21,-9,24,-3,97*,11,46*,-8,98*,5
CC(C)n1c(=O)[nH][nH]c1=S,11,-13,39*,-3,63*,2,55*,4,79*,12
Cc1ccc(N=Cc2sc(O)c3ccccc23)cc1,8,25,35,-12,31,25,24,19,nt,nt
Cc1nn(C)c(C)c1N=Cc1c(O)ccc2ccccc12,-14,-4,43*,-15,83*,9,1,-3,77*,11
CC(C)[C@H](NC(=O)C1CC1)C(=O)N1CCC[C@H]1C(=O)NCc1ccccc1,nt,-6,nt,nt,nt,0,nt,nt,nt,nt
CN(C)c1ccc(NC(=S)c2ccc3ccccc3n2)cc1,0,-10,58*,10,93*,-2,29,14,85*,9
O=C(Nc1ccc([N+](=O)[O-])cc1)c1cccc(S(=O)(=O)Nc2cccnc2)c1,7,12,-10,-10,12,0,nt,nt,nt,nt
SMILES,CHO parental Ca,TAAR1 antagonist,OX1R antag-1,GPR7 antag,OX1R antag-2,TAAR1 ag,OX1R Ca confirm,CHO Ca triplic,OX1R HTRF confirm,CHO-K1 HTRF cnt
COc1cccc2cc(-c3nc(-c4cccs4)cs3)c(=O)oc12,-5,15,39,4,32,6,69*,-7,nt,nt
Cc1c(NC(=O)c2cccc(-c3cc4ccccc4oc3=O)c2)cccc1-c1nc2ncccc2o1,-19,43,32,-7,67,10,24,-16,nt,nt
COc1cccc(C(=O)Nc2nnc(S(=O)(=O)Nc3cccc(C)c3)s2)c1,2,0,36,0,89*,1,41*,2,75*,2
CCOc1ccc(S(=O)(=O)n2cnc3cc(C)c(C)cc32)cc1,1,-15,60*,8,22,3,-1,59*,nt,nt
COC(=O)c1nc2nc(C)cc(C(F)(F)F)n2n1,1,1,-6,-6,13,9,nt,nt,nt,nt
Cc1ccc(NC(=O)C2=C(c3ccccc3)S(=O)(=O)CCS2(=O)=O)cc1,22,18,35,34*,25,6,43*,22,nt,nt
S=c1[nH]nc(-c2ccncc2)n1Cc1ccccc1,-11,-25,4,0,1,2,nt,nt,nt,nt
CCN(CC)c1ccc2c(c1)OC(N)=C(C#N)C2c1cccnc1 (stereo unspecified),20,-7,29,9,16,64*,8,10,nt,nt
CC(C)c1onc(C(=O)N2CCCCCC2)c1[N+](=O)[O-],4,-23,0,-6,13,0,nt,nt,nt,nt
O=[N+]([O-])c1cccc(-c2nc(-c3cccs3)c(-c3cccs3)[nH]2)c1,9,58*,38,-4,99*,5,13,-3,74*,7
O=C(c1cccc(N2CCNC2=O)c1)N1CCCC(Nc2cccc(F)c2)C1 (stereo unspecified),-9,-13,33,-4,98*,1,68*,-4,71*,-31

# High-throughput results deposited in PubChem BioAssay by The Scripps Research Institute Molecular Screening Center.
